Screening data (PubChem BioAssay)
Sampled rows, rich in hits. Any-hit rate of the full collection: about 11%.
S1P3 ag: human S1P3 receptor agonists, primary screen, cell-based, primary and confirmation, NFAT-BLA reporter; S1P3 NFAT-BLA reporter cells, agonism, FRET ratio; relative to 1 µM S1P, basal subtracted; activation, % at 4.5 µM; 60,000 tested, 0.1% active; AID 373, 2006;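 active means activation above the screen-wide mean plus 3 SD, cut at about 4.5% in these data, passing the limit was not always enough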
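Measure – % activation relative to 1 µM S1P (100%), per plate · System – stable CHO line with human S1P3, Gα16, NFAT-BLA reporter · Timing – cells plated overnight, compound 4 h 37 °C, substrate 2 h RT · Technique – fluorescent BLA substrate, ex 405 nm, em 460/535 nm ratio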
D1 allo mod: D1 CRE-luciferase signal change, two-sided – cell-based, HEK293 D1, dopamine EC30, D1 allosteric modulator project, primary screen; dopamine EC30 potentiation; actives deviate in either direction; B-score at 10 µM; 58,000 tested, 5.9% active; AID 641, 2007;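 active means luminescence count or its row- and column-corrected plate score outside the 99.7% band of the plate's sample wells, on either side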
M1 agonist: M1 muscarinic receptor agonists, primary screen, CHO-M1 cells, Fluo-4 calcium, agonist mode | 64,000 tested, 3% active | B-score at 10 µM | Fluo-4 calcium fluorescence; hits give high values | AID 626, 2007 | Muscarinic acetylcholine receptor M1;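 active means fluorescence rise, raw or as B-score row- and column-corrected plate score, outside the 99.7% band of its plate's samples, either direction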
S1P1 ag pot: S1P1 agonists and agonism potentiators, primary screen, cell-based, primary and confirmation screens, CRE-bla reporter; 56,000 tested, 0.57% active; S1P1 CRE-bla cells, forskolin, beta-lactamase FRET, potentiator mode; S1P1 agonist co-added at EC20, 2 nM; 100% = saturating reference agonist, 0% = basal; activation, % at 9.5 µM; Sphingosine 1-phosphate receptor 1 (Homo sapiens), P21453; AID 449, 2006;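 active means activation above a cutoff set at the mean activation of all tested compounds plus 3 SD, cut at about 54% in these data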;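 further: forskolin at 4 µM as EC80 and the EC20 agonist is SEW2871; 100% = SEW2871 at its EC100 plus forskolin at EC80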
M1 antagonist: antagonists of rat M1 muscarinic receptor; AID 628, 2007; CHO-M1 cells, Fluo-4 calcium, ACh EC80 antagonist mode; hits give low values; 64,000 tested, 3.4% active; Muscarinic acetylcholine receptor M1 (Rattus norvegicus), P08482; B-score at 10 µM;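 active means calcium fluorescence response, raw or row-and-column corrected B-score, differing from the plate sample mean either way at a set confidence level, mostly lower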
Target sequence (P08482 whole entry, looked up): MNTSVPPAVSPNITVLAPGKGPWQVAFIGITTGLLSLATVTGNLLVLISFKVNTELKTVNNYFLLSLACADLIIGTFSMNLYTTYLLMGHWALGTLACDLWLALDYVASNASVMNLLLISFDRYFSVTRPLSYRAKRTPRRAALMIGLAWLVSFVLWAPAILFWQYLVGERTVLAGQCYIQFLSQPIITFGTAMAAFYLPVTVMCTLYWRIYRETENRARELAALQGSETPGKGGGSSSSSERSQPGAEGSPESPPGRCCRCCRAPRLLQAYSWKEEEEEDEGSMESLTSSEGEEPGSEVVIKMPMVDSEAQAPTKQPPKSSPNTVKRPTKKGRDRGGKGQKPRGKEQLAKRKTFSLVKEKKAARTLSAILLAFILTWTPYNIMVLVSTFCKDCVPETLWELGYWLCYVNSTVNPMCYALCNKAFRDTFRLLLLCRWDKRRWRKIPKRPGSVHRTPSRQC
* marks the source's active call; other numbers are inactive results; . = not tested or not shown.

SMILES | S1P3 ag | D1 allo mod | M1 agonist | S1P1 ag pot | M1 antagonist
COc1ccc(C(c2c(O)ccc3ccccc23)N2CCOCC2)c(OC)c1 (stereo not given) | -2 | -0.88 | 0.22 | 110* | 0.052
CC(C)CCn1cnc2c(cnn2-c2ccc(Cl)cc2)c1=O | 1 | . | -0.038 | -3 | -0.47
CC(NC(=O)NC12CC3CC(CC(C3)C1)C2)C1CCCO1 (stereo not given) | 0 | . | 1.5 | -2 | -0.15
COCCn1c(C)cc(C(=O)COC(=O)c2c(C)nn(Cc3ccccc3)c2C)c1C | . | . | -0.29 | . | -0.21
O=C(NC1CCCCC1)C1CCN(S(=O)(=O)N2CCCCCC2)CC1 | 0 | -0.014 | -1.5 | 0 | 0.64
Cc1cccc(NC(=O)c2ccccc2C(=O)O)c1 | 1 | 0.61 | . | -3 | .
CCOC(=O)Cc1csc(NC(=O)CSc2ncnc3c2cnn3-c2ccc(OC)cc2)n1 | -1 | -4.2* | 0.028 | 11 | 0.075
C=CCn1cc(C(=O)NCCCOC)c(=O)c2cc(S(=O)(=O)N3CCC(C)CC3)ccc21 | -1 | 4.1* | -0.15 | -4 | 0.18
Clc1ccccc1C1=Nn2c(nnc2-c2ccncc2)SC1 | -1 | 1.1 | 0.98 | 75* | -0.0042
Cc1ccccc1OCCCCc1c(C)n[nH]c1C | -2 | -1.5 | -0.51 | 131* | -0.92
CCn1c(SCC(=O)c2ccc(CNC(C)=O)o2)nnc1-c1cccs1 | -1 | -0.054 | 0.086 | 11 | 2*
COC(=O)c1ccc2c(c1)N(Cc1nc(-c3ccc(Cl)cc3)oc1C)C(=O)C1CCCN21 (stereo not given) | -1 | -0.32 | -0.21 | -46 | 0.51
Cc1occc1-c1nnc(SCC(=O)N2CCCc3ccccc32)n1Cc1ccco1 | 0 | -2.6* | 0.66 | -8 | -0.089
Cc1cccc(NC(=O)C2CC(O)CN2C(=O)OCc2ccccc2)c1 (stereo not given) | -1 | -3.9* | 0.37 | -6 | 0.048
CC1CN(c2nc3c(c(=O)n(C)c(=O)n3C)n2Cc2c(Cl)cccc2Cl)CC(C)O1 (stereo not given) | 0 | 0.69 | -0.28 | 7 | 3.2*
COc1ccc(OC)c(C2/C(=C(\O)c3c(C)nc4ccccn34)C(=O)C(=O)N2CCCN(C)C)c1 (stereo not given) | -1 | -0.57 | 1.2 | -4 | 2.4*
CC(=O)Nc1ccc2oc(-c3ccccc3Br)nc2c1 | -1 | -2.8* | -0.051 | 8 | 0.12
COc1cc(C2c3c(oc4c(C)cc(C)cc4c3=O)C(=O)N2Cc2cccnc2)ccc1O (stereo not given) | -1 | 11* | -0.049 | -28 | -0.41
CCn1cc(C(=O)N2CCCc3ccccc32)c2cc(OC)c(OC)cc2c1=O | . | 0.18 | -0.12 | . | 0.88*
CC1Cc2cc(-c3csc(NC(=O)Cc4cccs4)n3)ccc2N1S(C)(=O)=O (stereo not given) | -1 | -3.1 | 1.6 | 57* | -1.2
c1coc(-c2nnc3sc(Cc4cccs4)nn23)c1 | -2 | . | -0.019 | 17 | 0.042
Cc1cc(C)c2cc(CN(CC3CCCO3)S(=O)(=O)c3ccc4c(c3)OCCO4)c(=O)[nH]c2c1 (stereo not given) | 0 | . | 0.79 | -15 | 0.013
Cc1cc(C2C(C#N)=C(N)SC(N)=C2C#N)c(C)s1 | -1 | -0.12 | 3.3* | . | 0.24
COc1ccc(Nc2nc(Nc3ccc(OC)cc3)nc(-n3[nH]c(=O)c(C)c3C)n2)cc1 | 17* | -0.61 | -0.41 | -103 | -2.8
N#CCCC12CCCCC1=Nc1ccccc12 (stereo not given) | -1 | -0.77 | -1 | 1 | -0.67
SMILES | S1P3 ag | D1 allo mod | M1 agonist | S1P1 ag pot | M1 antagonist
Cn1c(=O)c2c(-c3ccccc3)n(C3CCCCC3)cc2n(C)c1=O | 13* | 4.3 | 0.079 | -8 | -0.18
O=C(CSc1nnc(-c2ccco2)n1-c1ccccc1)N1CCOCC1 | 0 | -0.67 | -1 | -15 | 0.11
COc1ccc(-c2csc(N3CCOCC3)n2)cc1OC | -1 | 13* | 0.58 | -9 | 0.047
COc1cccc(-c2cc(C(=O)Nc3ccccc3SC)no2)c1 | -1 | -0.47 | 1 | 89* | 0.52
O=C(CSc1nnc(Cc2csc(Nc3cccc(Cl)c3)n2)o1)N1CCc2ccccc21 | -1 | 0.13 | -0.29 | 78* | -0.79
CCOC(=O)N1CCN(CC(O)COc2ccccc2C(C)CC)CC1 (stereo not given) | 0 | -0.079 | -0.48 | -25 | -0.35
Cn1cc(S(=O)(=O)NCc2ccco2)c(=O)n(C)c1=O | 0 | -1.2 | -1.5 | 10 | 0.81
COCCN1CN=C(Nc2nc(C)c3ccc(C)cc3n2)NC1 | 0 | -0.56 | 0.27 | -34 | -7.3*
COc1ccc(-c2cn3c(C)c(C(=O)N4CCc5ccccc5C4)sc3n2)cc1 | -1 | . | 4.7* | 14 | 0.0014
CCOc1ccc2cc(C#N)c(SCC(=O)NC(C)CC)nc2c1 (stereo not given) | 0 | -0.24 | -0.89 | 3 | -0.067
CC(O)CN(Cc1cccc(Cl)c1)CC(C)O (stereo not given) | 0 | -0.007 | 0.3 | . | -0.92
Cc1ccc(S(=O)(=O)N2CCN(C3CC(=O)N(Cc4ccccc4)C3=O)CC2)cc1C (stereo not given) | -1 | -1.4 | -0.2 | 3 | -0.8
COC(=O)CN(C#N)c1nc(SC)nc(N(C)C)n1 | -1 | -0.26 | -0.72 | 2 | 1.6
c1ccc(CN2CCC3(CC2)Nc2ccccc2CO3)cc1 | -1 | -1.2 | 17* | 7 | -2.8*
COc1ccc2sc(NC(=O)c3ccco3)nc2c1 | -1 | -5.7* | -1.1 | 14 | 0.68
Cc1oc(-c2ccccc2F)nc1CN1CCC(C(=O)NC2CCCCCCC2)CC1 | -1 | -0.86 | -0.38 | -2 | -1.1
O=C(CN1CCN(c2ncccn2)CC1)N1CCN(C(c2ccccc2)c2ccccc2)CC1 | . | -0.5 | -0.94 | . | -1.1
O=C(CCN1CCN(c2ccc(Cl)cc2)CC1)Nc1ccccc1F | 1 | -0.3 | 0.03 | -6 | 2.1*
COc1ccccc1S(=O)(=O)n1cc(Cc2ccccc2)c(N)n1 | -2 | 0.3 | 0.85 | 8 | -0.12
Cc1ccc(C)c(N2CCN(C(=O)c3ccc(NS(=O)(=O)c4c(C)noc4C)cc3)CC2)c1 | 0 | -0.84 | 0.09 | -58 | 2.2*
COC(=O)COc1ccc(S(=O)(=O)NCc2ccco2)cc1Cl | 0 | 0.16 | -0.51 | -6 | -0.0071
CCCCc1nc2ccccc2n2cc3c(=O)n(C)c(=O)n(C)c3c12 | 0 | 1.9 | -1.2 | -52 | -0.0088
CCC(NC(=O)Nc1nnc(C(F)(F)F)s1)(C(F)(F)F)C(F)(F)F | -10 | -0.45 | 0.73 | 112* | -0.025
CN(C)Cc1cc(CCNC(=O)c2ccc(Cl)cc2)ccc1O | 0 | -2.9* | . | 10 | .
COc1ccc(OC)c(C2=Nn3c(nnc3-c3cc(OC)c(OC)c(OC)c3)SC2)c1 | 1 | 0.98 | 3.3* | -33 | -0.00012
COc1ccc(N=c2scc(-c3ccc(S(=O)(=O)N4CCOCC4)cc3)n2CCCO)cc1 | -2 | -0.034 | -1.7 | 101* | 0.89
C/C(Cl)=C/Cn1c(SCCN2CCOCC2)nc2c1c(=O)[nH]c(=O)n2C | -1 | 1.1 | -0.13 | 11 | -0.48
N#CCSc1nnc(-c2ccccc2)c(-c2ccccc2)n1 | 6.3* | 1.4 | -1.7 | 22 | 0.16
